This note sets out measurements from ChEMBL document CHEMBL1152886, “Water-soluble prodrugs of an Aurora kinase inhibitor” (Bioorg Med Chem Lett, 2009).

A short description of data set [1]: Chemical stability assessed as compound remaining in aqueous buffer at pH 7.4 after 8 hrs. Format: physicochemical. To be noted: read-out: Stability. The gist of the method:
(§1)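 Compound held 8 h at room temperature in DMSO or in pH 7.4 buffer. Percent remaining determined by LC/MS.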

The nature of data set [2]: Chemical stability assessed as compound remaining in DMSO after 8 hrs. It is filed as physicochemical. To be noted: read-out: Stability. The gist of the method: as §1
Data set [3] is described as follows: Oral bioavailability in Sprague-Dawley rat at 10 mg/kg. It is filed as ADME, organism-based. The conditions noted are these: in vivo. The procedure, abridged:
(§2)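 Male Sprague–Dawley rats (n = 3) dosed orally, prodrug at a dose equivalent to 10 mg/kg of parent, compared with an equivalent oral dose of parent. Parent levels measured in plasma; AUC_INF derived from the plasma profile. Bioavailability is expressed with respect to the parent compound.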

Data set [4] can be described thus: Permeability across MDCK cells. To be noted: dog, read-out: permeability. It is filed as ADME, cell-based, Canis lupus familiaris.
Data set [5] is described as follows: AUC (0 to infinity) in Sprague-Dawley rat at 5 mg/kg, iv. It is filed as ADME, organism-based. Also noted: time infinity, dose 5 mg/kg, route intravenous. The conditions noted are these: plasma. The gist of the method:
(§3)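 Male Sprague–Dawley rats (n = 3) dosed iv, prodrug at a dose equivalent to 5 mg/kg of parent, compared with an equivalent iv dose of parent. Plasma profiles of both prodrug and released parent were determined, giving AUC_INF and elimination half-life.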

Data set [6] is described as follows: AUC (0 to infinity) in Sprague-Dawley rat at 10 mg/kg, po. Format: ADME, organism-based. Also noted: time infinity, dose 10 mg/kg, route oral. The conditions noted are these: plasma. The procedure, abridged:
as §2

Data set [7] in a line: Aqueous solubility at pH 7.8. Format: physicochemical. The conditions noted are these: aqueous solution. The gist of the method: (§4)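 Thermodynamic solubility from a slurry. Sonicated 20 min at room temperature, 10 min at 50 °C, then 10 min at room temperature, and agitated at least two days at room temperature. Residual solid was checked for crystallinity by polarized light microscopy. Slurry centrifuged 15,000 rpm at 20 °C for 20 min. Supernatant assayed by HPLC and its pH measured. Values are typically means of two measurements.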

Data set [8] in a line: Half life in Sprague-Dawley rat at 5 mg/kg, iv. On the set-up: dose 5 mg/kg, route intravenous. It is filed as ADME, organism-based. To be noted: in vivo. The procedure, abridged:
as §3

Data set [9] is described as follows: Aqueous solubility at pH 2.5. Format: physicochemical. The conditions noted are these: aqueous solution. The gist of the method:
as §4

The nature of data set [10]: Aqueous solubility at pH 3.2. Format: physicochemical. The conditions noted are these: aqueous solution. The procedure, abridged:
as §4

A short description of data set [11]: Aqueous solubility at pH 3.5. Format: physicochemical. The conditions noted are these: aqueous solution. The procedure, abridged:
as §4

In brackets after ≈: the same amount, converted by molar mass. Bounds are passed on as bounds.

`CNCC(=O)OCn1cc(CCNc2ncnc3ccsc23)s/c1=N\C(=O)Nc1cccc(Cl)c1`: the remaining at 8 h in data set [1] and in data set [2] was 0% throughout.

As for `O=C(/N=c1\sc(CCNc2ncnc3ccsc23)cn1COC(=O)C1CCNCC1)Nc1cccc(Cl)c1`, the remaining at 8 h in data set [1] is 52%; in [2], 84%.

As to `O=C(/N=c1\sc(CCNc2ncnc3ccsc23)cn1COP(=O)(O)O)Nc1cccc(Cl)c1`, the bioavailability in [3] is 44%. Moreover, in [4], the Papp is below 1 ×10⁻⁶ cm/s. Further, the remaining at 8 h in data set [1] and in data set [2] was 100% each time. For the same compound, the AUC(0-inf) in [5] was determined as 1910 ng·h/mL; in [6] it was 2200 ng·h/mL. The same compound came in with a solubility in [7] of 4700 µg/mL (≈ 8690 µM). In [8], this compound gave a half-life of 0.5 h.

Regarding `CC(=O)OCn1cc(CCNc2ncnc3ccsc23)s/c1=N\C(=O)Nc1cccc(Cl)c1`, the remaining at 8 h in [1] and in [2] was 100% throughout. The solubility in data set [9] is 120 µg/mL (≈ 239 µM).

In turn, `CC(C)(C)C(=O)OCn1cc(CCNc2ncnc3ccsc23)s/c1=N\C(=O)Nc1cccc(Cl)c1` gave a solubility in data set [10] of 280 µg/mL (≈ 514 µM). The remaining at 8 h in data set [1] and in data set [2] was 100% each time.

In the case of `O=C(/N=c1\sc(CCNc2ncnc3ccsc23)cn1COC(=O)CC1CCNCC1)Nc1cccc(Cl)c1`, the remaining at 8 h in data set [1] and in [2] was 100% throughout. For the same compound, the solubility in data set [11] amounted to 2500 µg/mL (≈ 4270 µM).

For `CS(=O)(=O)O.O=C(Nc1cccc(Cl)c1)Nc1ncc(CCNc2ncnc3ccsc23)s1` [SNS-314 MESYLATE], the solubility in data set [10] came to 14 µg/mL. The compound further displayed a bioavailability in [3] of 72%. Further, the AUC(0-inf) in data set [5] was 2090 ng·h/mL; in [6], 3650 ng·h/mL. Further, the half-life in data set [8] was 2.1 h.

As to `CC(C)C(=O)OCn1cc(CCNc2ncnc3ccsc23)s/c1=N\C(=O)Nc1cccc(Cl)c1`, the concentration in solution in data set [10] (solubility) was 170 µg/mL (≈ 320 µM).

A word on the bioavailability: it is dose-corrected exposure relative to a reference, in per cent. One may read the AUC(0-inf) as total exposure, with the tail of the curve extrapolated. A higher AUC(0-inf) goes with more exposure. The term solubility denotes the dissolved amount per volume that the medium holds. A higher solubility goes with a readily soluble substance. One may read the half-life as the time needed for the level to fall by half in the phase considered. A high value points to slow loss.
